# Test results reported in ChEMBL document CHEMBL1156638, “Antibacterial cannabinoids from Cannabis sativa: a structure-activity study” (2008).
# Experiments:
# Type in all cases: functional
# Staphylococcus aureus [1] = test: Antibacterial activity against […] Staphylococcus aureus SA1199B after 18 hrs
# Summary of the method: (§1)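 Broth microdilution in Mueller-Hinton broth adjusted to 20 mg/L Ca2+ and 10 mg/L Mg2+. Overnight cultures diluted in 0.9% saline to 5 ×10^5 cfu against a MacFarland standard. Compounds serially diluted twofold, inoculum added, incubated 37 °C for 18 h. DMSO (3.125%) control included. MIC taken as lowest concentration with no visible growth, done in duplicate. MTT (5 mg/mL methanolic) used.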
# Staphylococcus aureus [2] = test: Antibacterial activity against tetracycline-resistant Staphylococcus aureus XU212 after 18 hrs; conditions: XU212, 18 h; summary of the method: as §1
# Staphylococcus aureus [3] = test: Antibacterial activity against epidemic methicillin-resistant Staphylococcus aureus 15 after 18 hrs; summary of the method: as §1
# Staphylococcus aureus [4] = test: Antibacterial activity against epidemic methicillin-resistant Staphylococcus aureus 16 after 18 hrs; summary of the method: as §1
# Staphylococcus aureus [5] = test: Antibacterial activity against […] Staphylococcus aureus ATCC 25923 after 18 hrs; conditions: ATCC 25923, 18 h; summary of the method: as §1
# Staphylococcus aureus [6] = test: Antibacterial activity against macrolide-resistant Staphylococcus aureus RN4220 after 18 hrs; conditions: RN4220, 18 h; summary of the method: as §1
Structure (SMILES),MIC (Staphylococcus aureus [1]),MIC (Staphylococcus aureus [2]),MIC (Staphylococcus aureus [3]),MIC (Staphylococcus aureus [4]),MIC (Staphylococcus aureus [5]),MIC (Staphylococcus aureus [6])
CCCCCc1cc(O)c(C/C=C(\C)CCC=C(C)C)c(O)c1C(=O)OC,64 µg/mL,64 µg/mL,–,–,–,–
C=C(C)[C@@H]1CCC(C)=C[C@H]1c1c(O)cc(CCCCC)c(C(=O)OC)c1O,> 128 µg/mL,> 128 µg/mL,> 128 µg/mL,> 128 µg/mL,> 128 µg/mL,> 128 µg/mL
C=C(C)[C@@H]1CCC(C)=C[C@H]1c1c(OC)cc(CCCCC)cc1OC,> 128 µg/mL,> 128 µg/mL,> 128 µg/mL,> 128 µg/mL,> 128 µg/mL,> 128 µg/mL
C=C(C)[C@@H]1CCC(C)=C[C@H]1c1c(O)cc(O)cc1CCCCC,1 µg/mL,1 µg/mL,1 µg/mL,1 µg/mL,1 µg/mL,1 µg/mL
CCCCCc1cc(O)c(C/C=C(\C)CCC=C(C)C)c(OC)c1,> 128 µg/mL,> 128 µg/mL,> 128 µg/mL,> 128 µg/mL,> 128 µg/mL,> 128 µg/mL
CCCCCc1cc(OC)c(C/C=C(\C)CCC=C(C)C)c(OC)c1,> 128 µg/mL,> 128 µg/mL,> 128 µg/mL,> 128 µg/mL,> 128 µg/mL,> 128 µg/mL
CCCCCc1cc(O)c(C/C=C(\C)CCC=C(C)C)c(O)c1C(=O)OCCc1ccccc1,> 128 µg/mL,> 128 µg/mL,> 128 µg/mL,> 128 µg/mL,> 128 µg/mL,> 128 µg/mL
C=C(C)[C@@H]1CCC(C)=C[C@H]1c1c(O)cc(CCCCC)cc1OC,> 128 µg/mL,> 128 µg/mL,> 128 µg/mL,> 128 µg/mL,> 128 µg/mL,> 128 µg/mL
C=C(C)C1CCC(C)=CC1c1c(CCCCC)cc(O)c([C@@H]2C=C(C)CC[C@H]2C(=C)C)c1O (some centres not stated),> 128 µg/mL,> 128 µg/mL,> 128 µg/mL,> 128 µg/mL,> 128 µg/mL,> 128 µg/mL
CCCCCc1cc(O)cc(O)c1C/C=C(\C)CCC=C(C)C,2 µg/mL,0.5 µg/mL,2 µg/mL,–,1 µg/mL,1 µg/mL
CCCCCc1cc(OC(C)=O)c(C/C=C(\C)CCC=C(C)C)c(OC(C)=O)c1,> 128 µg/mL,> 128 µg/mL,> 128 µg/mL,> 128 µg/mL,> 128 µg/mL,> 128 µg/mL
C=C(C)[C@@H]1CCC(C)=C[C@H]1c1c(OC(C)=O)cc(CCCCC)cc1OC(C)=O,> 128 µg/mL,> 128 µg/mL,> 128 µg/mL,> 128 µg/mL,> 128 µg/mL,> 128 µg/mL
C=C(C)[C@@H]1CCC(C)=C[C@H]1c1c(O)cc(CCCCC)c(C(=O)OCCc2ccccc2)c1O,> 128 µg/mL,> 128 µg/mL,> 128 µg/mL,> 128 µg/mL,> 128 µg/mL,> 128 µg/mL
CCCCCc1cc(O)c2c(c1)OC(C)(CCC=C(C)C)C=C2 (configuration not stated) [CANNABICHROMENE],2 µg/mL,1 µg/mL,2 µg/mL,2 µg/mL,2 µg/mL,2 µg/mL
C=C(C)[C@@H]1CCC(C)=C[C@H]1c1c(O)cc(CCCCC)c(C(=O)O)c1O [CANNABIDIOLIC ACID],2 µg/mL,2 µg/mL,2 µg/mL,2 µg/mL,2 µg/mL,2 µg/mL
C=C(C)[C@@H]1CCC(C)=C[C@H]1c1c(O)cc(CCCCC)cc1O [CANNABIDIOL],1 µg/mL,1 µg/mL,1 µg/mL,1 µg/mL,0.5 µg/mL,1 µg/mL
CCCCCc1cc(O)c(C/C=C(\C)CCC=C(C)C)c(O)c1C(=O)O [CANNABIGEROLIC ACID],4 µg/mL,4 µg/mL,2 µg/mL,4 µg/mL,4 µg/mL,2 µg/mL
CCCCCc1cc(O)c(C/C=C(\C)CCC=C(C)C)c(O)c1 [CANNABIGEROL],1 µg/mL,1 µg/mL,2 µg/mL,1 µg/mL,1 µg/mL,1 µg/mL
CCCCCc1cc(O)c2c(c1)OC(C)(C)c1ccc(C)cc1-2 [CANNABINOL],1 µg/mL,1 µg/mL,1 µg/mL,–,1 µg/mL,1 µg/mL
CCCCCc1cc(O)c(C/C=C(\C)CCC(O)C(C)(C)O)c(O)c1 (configuration not stated) [CARMAGEROL],32 µg/mL,16 µg/mL,16 µg/mL,32 µg/mL,16 µg/mL,32 µg/mL
CCCCCc1cc2c(c(O)c1C(=O)O)[C@@H]1C=C(C)CC[C@H]1C(C)(C)O2 [DELTA9-TETRAHYDROCANNABINOLIC ACID A],8 µg/mL,8 µg/mL,8 µg/mL,4 µg/mL,4 µg/mL,4 µg/mL
CCCCCc1cc(O)c2c(c1)OC(C)(C)[C@@H]1CCC(C)=C[C@@H]21 [DRONABINOL],2 µg/mL,1 µg/mL,2 µg/mL,0.5 µg/mL,1 µg/mL,1 µg/mL
CC[C@H]1OC(=O)[C@H](C)[C@@H](O[C@H]2C[C@@](C)(OC)[C@@H](O)[C@H](C)O2)[C@H](C)[C@@H](O[C@@H]2O[C@H](C)C[C@H](N(C)C)[C@H]2O)[C@](C)(O)C[C@@H](C)C(=O)[C@H](C)[C@@H](O)[C@]1(C)O [ERYTHROMYCIN],0.25 µg/mL,> 128 µg/mL,> 128 µg/mL,> 128 µg/mL,0.25 µg/mL,64 µg/mL
CCn1cc(C(=O)O)c(=O)c2cc(F)c(N3CCNCC3)cc21 [NORFLOXACIN],32 µg/mL,4 µg/mL,0.5 µg/mL,128 µg/mL,1 µg/mL,1 µg/mL
Cc1onc(-c2ccccc2)c1C(=O)N[C@@H]1C(=O)N2[C@@H]1SC(C)(C)[C@@H]2C(=O)O [OXACILLIN],0.25 µg/mL,128 µg/mL,32 µg/mL,> 128 µg/mL,0.125 µg/mL,0.25 µg/mL
Oc1cccc(O)c1 [RESORCINOL],> 256 µg/mL,> 256 µg/mL,> 256 µg/mL,> 256 µg/mL,> 256 µg/mL,> 256 µg/mL
CN(C)[C@@H]1C(O)=C(C(N)=O)C(=O)[C@@]2(O)C(O)=C3C(=O)c4c(O)cccc4[C@@](C)(O)[C@H]3C[C@@H]12 [TETRACYCLINE],0.25 µg/mL,128 µg/mL,0.125 µg/mL,0.125 µg/mL,0.25 µg/mL,0.25 µg/mL
CCCCCc1cc(O)cc(O)c1 [WHILE OLIVETOL],64 µg/mL,64 µg/mL,64 µg/mL,64 µg/mL,128 µg/mL,64 µg/mL
